In the EternaBench riboswitch data:

System: MS2 coat protein
Assay: apparent Kd, MS2 coat protein; higher = weaker binding; RNA-MaP array; FMN 200 µM where present
How it was run: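 SNAP-549-labelled MS2 coat protein, doubled from 0.7 or 1.5 nM to 3 µM, was titrated over designs transcribed by stalled E. coli RNA polymerase on Illumina sequencing-chip clusters. Titrations were run without and then with constant ligand in 100 mM Tris-HCl pH 7.5, 80 mM KCl, 4 mM MgCl2, BSA, DTT, yeast tRNA and Tween-20. The apparent Kd is the median of filtered per-cluster fits to green signal normalised to red-channel RNA signal and control-cluster median Fmax.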

[1] = designed as: ON switch for flavin mononucleotide, no ligand
[2] = ligand present: flavin mononucleotide, designed as: ON switch for flavin mononucleotide
[3] = designed as: OFF switch for flavin mononucleotide, no ligand
[4] = ligand present: flavin mononucleotide, designed as: OFF switch for flavin mononucleotide

| Sequence | apparent Kd [1] [nM] | apparent Kd [2] [nM] | apparent Kd [3] [nM] | apparent Kd [4] [nM] |
| --- | --- | --- | --- | --- |
| ACAUGAGGAUCACCCAUGUUCACAUAGGAUAUUGAUUAUAUUGGUUUAAGAAUAGUAAUUAACCUCAAGAAGGAUGCCUGAUCU | 14.9 | 12 | – | – |
| ACAUGAGGAUCACCCAUGUUCACAUAGGAUAUUGAUUUUAUUGGUUUUAGAAUAGUAAUUAAACUCAAGAAGGAUGCCAGUUGU | 10.7 | 8.78 | – | – |
| ACAUGAGGAUCACCCAUGUUGAAUUAGGAUAUUUGACUGCACAUGAGGUUCUCCCAUGUUCUACCGGAGAAGGGAUUAAUAAUU | 549 | 240 | – | – |
| ACAUGAGGAUCACCCAUGUUUUUCGGGUACUCUUUUUACAGCAAGGAUAUGCAUUAUUUUUUUACGCAGAAGGUGCUUUACGUC | – | – | 114 | 196 |
| ACAUGAGGAUCUCCCAUGUAAAAUUAGGAUAUAUAACUGCACAUGAGGAUCACCCAUGUUUUACCGUAGAAGGGAUAAAUAAUU | 1010 | 567 | – | – |
| ACAUGAGGAUGAGGAUAUUCAUACAUGAGGAUAGAAGAAGGCAUACAUGAGGAUCACCCAUGUAUACACAUGAGGAUCCCUUAU | – | – | 81.1 | 156 |
| ACAUGAUAUGUAGGAUAUCACAACUUGUGUUAUAAAAUUGUAAUUUAGGAUUGAGAAGGACAUUUACAUGAGGAUCACCCAUGU | – | – | 17.6 | 13.3 |
| ACAUGAUAUGUAGGAUAUCACAUUAAUUGUUUUAUAAUUGUAUUUAGGAUUUGAGAAGGACAUUUACAUGAGGAUCACCCAUGU | – | – | 15.8 | 11.3 |
| ACAUGUUUUGUAGGAUAUCACUAGUUGUGUUAUAUAUUUGUUAUAAUGUAUUGAGAAGGACAUUUACAUGAGGAUCACCCAUGU | – | – | – | 7.44 |
| ACAUUCACUCGACUGGUUCUUAACAUGAGGAUCACCCAUGUAGAGGAUAUAGGAAUUCUGGGUUCCUAGAAGGCUACGUGAGUG | – | – | 15.9 | 76.7 |
| ACCAGUGCAUCAGGAUAUCCUCACAUGAGGAUCACCCAUGUAAUGAGCCGAGGAGAAGGGAUGUGAACUCCAGUUAUCGAUCGU | 101 | 14.1 | – | – |
| ACCAUUUACUAAUCCUCUAUACAUGAGGAUCACCCAUGUUAUGAGGAUAUCAUCGUUCGCCGCGUUGAGAAGGCAUAGCAUUCG | – | – | 16.3 | 25.9 |
| ACCAUUUACUAAUCCUCUAUACAUGAGGAUCACCCAUGUUUUGAGGAUAUCAGCGUGAAACACGCUGAGAAGGCAAAACAUUCG | – | – | 73.5 | 104 |
| ACCCGCAAACGUUGGAAUCGUAAGAGAAGGUGGACAUGAGGAUCACCCAUGUGCAUCCUGCGUUCCAAGGAUAUCUUACUGAAU | – | – | 10.9 | 48 |
| ACCGAACAUGAGGAUCACCCAUGUGAGGAUAUAGACGUGAAUUAAACACGUAACAAAACUAGAAGGCACUGGGC | – | – | 30.8 | 14.9 |
| ACCGUGCAAGGAUAUCGUUACCUCGACAUGAGGAUCACCCAUGUGGCCAUAUAGCGAUUGCGAGAAGGUGCGGGUA | – | – | 127 | 112 |
| ACCUCACAUGAGGAUCACCCAUGUCAGGAUAUACGAAGGUAUAGCGCCGAAUACUGAAGUAGAAGGGACAGGCA | – | – | 26.9 | 76.9 |
| ACGACAAAAGUCGAACGAUGUAGCAGAAGGACAUGAGGAUCACCCAUGUAAAAUGUAACAGCCAUGUAGGAUAUGCAAAAUCGA | – | – | 37.7 | 159 |
| ACGACGAAAGUCGAACGAUGUAGCAGAAGGACAUGAGGAUCACCCAUGUCAGCUGUAAAAGCCAUGUAGGAUAUGCUACAUCGA | – | – | 3.51 | 4.4 |
| ACGCAGCUAGGUGAGGAUAUCGGUGGUAAAACAUGAGGAUCACCCAUGUCCGAAGCUCGGACUUCCGAGAAGGCGCCCGGCUGCA | 122 | 15.7 | – | – |
| ACGCAGCUGGGUAAGGAUAUCGGUGGUAAAACAUGAGGAUCACCCAUGUCCGAAGCUCGGACCUCCGAGAAGGUGCCCGGCUGCG | 8.17 | 8.14 | – | – |
| ACGCGAUGGGAGAAGGUACUUUAAUUAGGUUACACAUGAGGAUCACCCAUGUAAGGAUAUCCCAUCGUUAAAUAUUAUACAGCA | – | – | 6.16 | 5.41 |
| ACGCUUUGGGAGAAGGUACUUUAAAUUUUUUCCACAUGAGGAUCACCCAUGUAAGGAUAUCCCAUCGUUAAAUAUUCUACAGCA | – | – | 8.4 | 7.06 |
| ACGGUGGUCACAGGAUAUCCAGCCCGCGUGCCUGGAGAAGGGUGACUCAGAACCACAUGAGGAUCACCCAUGUGCCUUGCCGUA | 140 | 33.4 | – | – |
| ACGUCACAUGAGGAUCACCCAUGUCAGGCCGGACUAGGAUAUUAUCAUGCAGCGUGACCGUGAGAAGGAGUUGGAU | 104 | 82.2 | – | – |
| ACGUCUUAGUAGAAGGGACAUCGGCUGGUAAGCAUCAUCUCCUUCUCACAUGAGGAUCACCCAUGUCAGGAUAUACUAAGAGUC | – | – | 12.3 | 38.2 |
| ACGUGGAGUCCGCAACAGAACACACAGGAUAUGAGUGGGCACAUGAGGAUCACCCAUGUUACGGAUCAGAAGGGUGUGCUCAUG | 449 | 56.3 | – | – |
| ACUAAACGAGGAUAUACUGACAGGCCUCAGACAUACAUCAAACAUGAGGAUCACCCAUGUAGAAGGCGUAAACU | – | – | 37.2 | 36.7 |

| Sequence | apparent Kd [1] [nM] | apparent Kd [2] [nM] | apparent Kd [3] [nM] | apparent Kd [4] [nM] |
| --- | --- | --- | --- | --- |
| ACUAAGAGAGGAUAUACUAACAAACCUCAAACAUACAUCAAACAUGAGGAUCACCCAUGUAGAAGGCUCAAACU | – | – | 30.5 | 31.6 |
| ACUAAGCGAGGAUAUACUAACAAACCUCAAACAUACAUCAAACAUGAGGAUCACCCAUGUAGAAGGCGCAAACU | – | – | 27.3 | 37.6 |
| ACUACGAUAGCGAUAUGAUCGAGAGAUCAUGUCGCUAUUUUUAGAAGGACAUGAGGAUCACCCAUGUAGGAUAUGGGACGUGGA | 70.4 | 27.1 | – | – |
| ACUAGAAGCGUGAAAUAUCACAUGAGGAUCACCCAUGUGACGCAGGAUAUAACAAAAUCAGAAGGUUAGAAGGGUGAGCACGCC | 26.8 | 20.2 | – | – |
| ACUAGAUGAGGAUAUACACAUUUUAGUGUUCCUCUAGAUUAACAUGAGGAUCACCCAUGUAGAAGGCAUCAAUU | – | – | 56.5 | 183 |
| ACUAGAUGAGGAUAUGCACAUUUUAGUGUUCCUCUAGAUUAACAUGAGGAUCACCCAUGUAGAAGGCGUCAAUU | – | – | 45.7 | 64.8 |
| ACUAGUUGGUAAGGAUAUCCUACACUAUUCUGACCCGUGCAAGCUACAUGAGGAUCACCCAUGUGGGAGAAGGUGCGUCAACGU | – | – | 11 | 10.6 |
| ACUCGCGGAGAGAAGGGAUUUGUACAUGAGGAUCACCCAUGUCGCACGGUCAGGAUAUCUUCGUCAGGUACAACAUACGUCCCG | 16.8 | 6.99 | – | – |
| ACUGGUCGAGGAUAUACGUGACGUGCUUCGGCACGAGGUCUACAUGAGGAUCACCCAUGUAGAAGGCGACCAGU | – | – | 17 | 53.9 |
| ACUGUCGCGUGAGGAUAUGGUCUGCAGUGCUGACCAGAAGGCAUGUCGAUAGACAUGAGGAUCACCCAUGUGGUUAGGGCGGCA | 933 | 467 | – | – |
| ACUUAUGAAGGAUAUACUAGCGACAUGCACUCAACACGCGCACAUGAGGAUCACCCAUGUAGAAGGUCAAACAU | – | – | 25.8 | 23.1 |
| ACUUUAUAUGAGAAGGUGAAGUGGAAACAUGAGGAUCACCCAUGUAAUACGAAGCGUAUUUUUAUCAAGGAUAUCAUAUAAAGA | 10.8 | 8.81 | – | – |
| AGAAAACAUGAGGAUCACCCAUGUAGAAAUAUGGGAGGAUAUACAAAGACGAAAGUCAAGGUAGAAGGCCUAAAGA | 86.7 | 27.4 | – | – |
| AGAAAACAUGAGGAUCACCCAUGUGAGGAUAUCGAUGUCCAAGGGCGGGUGCGGGACUCGAGAAGGCACUUGGA | – | – | 76 | 64.3 |
| AGAAACUACGAGAAGGACAUAAAAGGUGCCGCAAACAUGAGGAUCACCCAUGUAGGAUAUCGUAGUUUCAGGAUCGUGAGAUCA | – | – | 28.4 | 262 |
| AGAAACUACGAGAAGGACAUGAGAACCUUCAAUUACAUGAGGAUCACCCAUGUAGGAUAUCGUAGUUUCAGGAUCGUGAGAUCA | – | – | 12.7 | 86 |
| AGAAACUACGAGAAGGACAUGAGGAUCACCCAUGUUUCCACUUAGUGGUAUGUAGGAUAUCGUAGUUUCAGGAUCGUGAGAUCA | – | – | 5.81 | 6.39 |
| AGAAACUACGAGAAGGACAUGUGGUCCUUCGAAAACAUGAGGAUCACCCAUGUAGGAUAUCGUAGUUUCAGGAUCGUGAGAUCA | – | – | 18.2 | 4.37 |
| AGAAAUUAGUGAGGAUAUGCAUAAUAUUUAGCUGCAGAAGGCACGGACCACAAGACAUGAGGAUCACCCAUGUGGUAUAUAGAU | – | – | 24.9 | 30.9 |
| AGAAGACAUGAGGAUCACCCAUGUGCACGUGGAGGAGGAUAUGCUAGUAGAAGAUAGAAUGCAGAAGGCCUAAGAA | 88 | 85.6 | – | – |
| AGAAGUUUGUAGAAGGACGACUAAUUUGUAUUCGUAGGAUAUACUAUUUACAUGAGGAUCACCCAUGUUUAAAUGGAACAAUGU | – | – | 7 | 10.2 |
| AGAAUGGGCGAGAAGGGAGUACAUGAGGAUCACCCAUGUGGUUGAUGGUGCUCAGGAUAUCGAAGGACCAGGGAGCGUCUCUGG | – | – | 185 | 302 |
| AGACCGCUACGCCGGUUUCACGCACAGGAUAUGCGGUUACAUGAGGAUCACCCAUGUGGCCAUGUGUAGAAGGGUGGUUCGUGC | 37 | 30.1 | – | – |
| AGACCGUUCGAGAAGGUGCGAGAGAAAUGUGAGUGAGGAUAUUGAAACAUGAGGAUCACCCAUGUCAUGAGGAUCGCCGAUGUG | 39.6 | 31.6 | – | – |
| AGACGGAGCAGAGGAUAUACAUGAGGAUCACCCAUGUAAAUGAAAGAUAGCAGCAAAGCUGCAAUGUAGAAGGCUGCUCCGUCA | – | – | 29.2 | 83.8 |
| AGACGGAGCUGAGGAUAUACAUGAGGAUCACCCAUGUAAGAUCUCCAGGAAACUGGAGAUCAAAAGUAGAAGGCAGCUCCGUCA | – | – | 15.1 | 23.1 |
| AGAGAAUAGGUAGGAUAUCUUAAUAGAAAGAAUAGAGAAGGACCACAUGAGGAUCACCCAUGUGAAGUCUUGAGACUACAUGGU | – | – | 18.1 | 22.9 |
